From ChEMBL document CHEMBL3526116, “Toxicological evaluation of acyl glucuronides of nonsteroidal anti-inflammatory drugs using human embryonic kidney 293 cells stably expressing human UDP-glucuronosyltransferase and human hepatocytes” (Drug Metab Dispos, 2011)

Experiments:
[1] = test system: HEK293; experiment: Cytotoxicity against HEK293 cells expressing UGT1A3 assessed as decrease in cell viability at 1 mM measured at 24 hrs by MTT assay; assay type: ADME, cell-based; settings: human, hek293, 24 h, 1000 µM
[2] = test system: HEK293; experiment: Genotoxicity in HEK293 cells expressing UGT1A3 assessed as DNA strand breaks at 0.1 mM after 24 hrs by comet assay; assay type: toxicity, cell-based; settings: human, hek293, 24 h, 100 µM
How it was run: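 HEK293 cells stably expressing UGT1A3, seeded 24 h before treatment and exposed 24 h in 0.5% FBS DMEM (vehicle 0.1% DMSO). Alkaline comet assay: low-melting agarose embedding, lysis pH 10 for 1 h at 4°C, 30 min unwinding in NaOH/EDTA, electrophoresis 300 mA for 20 min, ethidium bromide stain. Tail extent moment scored on 150-180 cells over more than 3 experiments, median (IQR).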

[3] = test system: HEK293; experiment: Cytotoxicity against HEK293 cells expressing UGT assessed as LDH leakage at 1 mM after 6 to 24 hrs by spectrophotometric analysis relative to total cell LDH level; assay type: ADME, cell-based; settings: human, hek293, 1000 µM
How it was run: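 Stable UGT-expressing or mock HEK293 lines in DMEM with 0.5% FBS, 2 x 10^4 cells/well, drug for 6, 12 or 24 h. LDH released into medium read at 490 nm (690 nm reference); percentage calculated against maximum release from control cells lysed with 1% Triton X-100.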

[4] = test system: HEK293; experiment: Cytotoxicity against mock transfected HEK293 cells assessed as decrease in cell viability at 1 mM by MTT assay; assay type: cell-based; settings: human, hek293, 1000 µM; TDE = time-dependent effect
[5] = test system: Hepatocyte; experiment: Cytotoxicity against human hepatocytes assessed as decrease in cell viability by measuring intracellular ATP content at 1 mM measured at 6 hrs by CellTiter-Glo luminescent assay in absence of acyl glucuronidation inhibitor (-)-borneol; assay type: cell-based; settings: 1000 µM
How it was run: (§1)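 Human hepatocytes (pooled, cryopreserved), 2 × 10^4 cells/well on collagen in HCM with 0.5% FBS and 10 nM estradiol; 30-min preincubation ± 1 mM (-)-borneol, then drug 6 h. Intracellular ATP measured by CellTiter-Glo luminescence, percent of control cells. Triplicates, mean ± SD.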

[6] = test system: Hepatocyte; experiment: Cellular uptake in human hepatocytes at 1 mM measured at 6 hrs by LC-MS/MS analysis in absence of acyl glucuronidation inhibitor (-)-borneol; assay type: ADME, cell-based; settings: 1000 µM
How it was run: (§2)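 Cryopreserved pooled human hepatocytes on collagen-coated wells, 2 × 10^5 cells/well in HCM medium with 0.5% FBS, preincubated 30 min with or without 1 mM (-)-borneol, then drug for 6 h; DMSO ≤0.2% final. Parent drug in cell fraction measured by LC-MS/MS after methanol/acetic acid extraction. Mean ± SD of triplicates.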

[7] = test system: HEK293; experiment: Cytotoxicity against HEK293 cells expressing UGT1A4 assessed as decrease in cell viability by measuring intracellular ATP content at 1 mM by CellTiter-Glo luminescent assay; assay type: ADME, cell-based; settings: human, hek293, 1000 µM; TDE = time-dependent effect
How it was run: (§3)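 UGT1A3 or UGT1A4 stable HEK293 cells, 2 x 10^4 cells/well in 0.1 mL DMEM with 0.5% FBS, drug for 6, 12 or 24 h. Viability from intracellular ATP via CellTiter-Glo luminescence, expressed as percent of control cells. Mean ± SD of triplicates.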

[8] = test system: HEK293; experiment: Cytotoxicity against HEK293 cells expressing UGT1A4 assessed as decrease in cell viability at 1 mM by MTT assay; assay type: ADME, cell-based; settings: human, hek293, 1000 µM; TDE = time-dependent effect
[9] = test system: Hepatocyte; experiment: Cellular uptake in human hepatocytes at 1 mM measured at 6 hrs by LC-MS/MS analysis in presence of acyl glucuronidation inhibitor (-)-borneol; assay type: ADME, cell-based; settings: 1000 µM; how it was run: as §2
[10] = test system: HEK293; experiment: Cytotoxicity against HEK293 cells expressing UGT assessed as decrease in cell viability at 1 mM measured up to 72 hrs by MTT assay; assay type: ADME, cell-based; settings: human, hek293, 72 h, 1000 µM
How it was run: (§4)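 Mock and UGT1A3/UGT1A4 stable HEK293 cells given drug for up to 72 h; viability measured by WST-8-based MTT assay.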

[11] = test system: HEK293; experiment: Cytotoxicity against HEK293 cells expressing UGT1A3 assessed as decrease in cell viability at 1 mM by MTT assay; assay type: ADME, cell-based; settings: human, hek293, 1000 µM; TDE = time-dependent effect
[12] = test system: HEK293; experiment: Cytotoxicity against HEK293 cells expressing UGT1A3 assessed as decrease in cell viability by measuring intracellular ATP content at 1 mM by CellTiter-Glo luminescent assay; assay type: ADME, cell-based; settings: human, hek293, 1000 µM; TDE = time-dependent effect; how it was run: as §3
[13] = test system: Hepatocyte; experiment: Cytotoxicity against human hepatocytes assessed as decrease in cell viability by measuring intracellular ATP content at 1 mM measured at 6 hrs by CellTiter-Glo luminescent assay in presence of acyl glucuronidation inhibitor (-)-borneol; assay type: cell-based; settings: 1000 µM; how it was run: as §1
[14] = test system: HEK293; experiment: Cytotoxicity against mock transfected HEK293 cells assessed as decrease in cell viability by measuring intracellular ATP content at 1 mM by CellTiter-Glo luminescent assay; assay type: cell-based; settings: human, hek293, 1000 µM; TDE = time-dependent effect
How it was run: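 Mock-transfected HEK293 cells seeded at 2 x 10^4 cells/well in DMEM with 0.5% FBS, drug added at once and incubated 6, 12 or 24 h. Viability read either by WST-8 (CCK-8) formazan absorbance at 450 nm or by intracellular ATP luminescence (CellTiter-Glo), as percent of control cells; mean ± SD of triplicates. Final DMSO ≤0.1%.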

[15] = test system: HEK293; experiment: Genotoxicity in HEK293 cells expressing UGT1A3 assessed as DNA strand breaks at 1 mM after 24 hrs by comet assay; assay type: toxicity, cell-based; settings: human, hek293, 24 h, 1000 µM
How it was run: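 Alkaline comet assay: HEK/UGT1A3 cells seeded 24 h before, treated 24 h in DMEM with 0.5% FBS (vehicle 0.1% DMSO; MMS 0.1 mM positive control). Cells embedded in LMP agarose, lysed 1 h at 4°C at pH 10, unwound 30 min in NaOH/EDTA, electrophoresed 300 mA 20 min, ethidium-stained; tail moment scored on 150-180 comets over >3 experiments, median (IQR).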

[16] = test system: Hepatocyte; experiment: Cytotoxicity against human hepatocytes assessed as decrease in cell viability at 1 mM measured at 6 hrs […] in presence of acyl glucuronidation inhibitor (-)-borneol; assay type: cell-based; settings: 1000 µM
[17] = test system: HEK293; experiment: Cytotoxicity against HEK293 cells expressing UGT1A4 assessed as decrease in cell viability at 1 mM measured at 24 hrs by MTT assay; assay type: ADME, cell-based; settings: human, hek293, 24 h, 1000 µM
[18] = test system: HEK293; experiment: Cytotoxicity against HEK293 cells expressing UGT1A3 assessed as decrease in cell viability at 0.1 mM measured at 24 hrs by MTT assay; assay type: ADME, cell-based; settings: human, hek293, 24 h, 100 µM
[19] = test system: HEK293; experiment: Cytotoxicity against HEK293 cells expressing UGT assessed as decrease in cell viability at 0.1 mM measured up to 72 hrs by MTT assay; assay type: ADME, cell-based; settings: human, hek293, 72 h, 100 µM; how it was run: as §4
[20] = test system: HEK293; experiment: Cytotoxicity against HEK293 cells expressing UGT1A4 assessed as decrease in cell viability at 0.1 mM measured at 24 hrs […]; assay type: ADME, cell-based; settings: human, hek293, 24 h, 100 µM

With `COc1ccc2c(c1)c(CC(=O)O)c(C)n2C(=O)c1ccc(Cl)cc1` [INDOMETHACIN] the Activity [1] was “Non-toxic”.
`Cc1cccc(Nc2ccccc2C(=O)O)c1C` [MEFENAMIC ACID] was tested, and the Activity [1] was “Non-toxic”.
With `COS(C)(=O)=O` [METHANESULFONIC ACID METHYL ESTER] the Activity [2] was “Toxic”.
`COc1c(C)c2c(c(O)c1C/C=C(\C)CCC(=O)O)C(=O)OC2` [MYCOPHENOLIC ACID] was tested, and the Activity [1] was “Non-toxic”.
For `COc1ccc2cc([C@H](C)C(=O)O)ccc2c1` [NAPROXEN], the Activity [3] was under 5.4%, the Activity [4] was “tde” and the Activity [5] was “Toxic”. For the same compound, the Drug uptake [6] was “Active”, the Activity [7] was “tde” and the Activity [8] was “tde”. The Drug uptake [9] was “Active”, the Activity [10] was “Non-toxic” and the Activity [11] was “tde”. For the same compound, the Activity [12] was “tde”, the Activity [13] was “Toxic” and the Activity [14] was “tde”. The Activity [15] was “Non-toxic” and the Activity [16] was “Toxic”.
In the case of `O=C(O)c1cccnc1Nc1cccc(C(F)(F)F)c1` [NIFLUMIC ACID], the Activity [1] is reported as “Non-toxic”.
For `CCCN(CCC)S(=O)(=O)c1ccc(C(=O)O)cc1` [PROBENECID], the Activity [1] was “Non-toxic”.
In the case of `O=C(O)c1ccccc1O` [SALICYLIC ACID], the Activity [17] is reported as “Non-toxic”, the Activity [1] is reported as “Non-toxic” and the Activity [10] is reported as “Non-toxic”.
In the case of `Cc1cc(CC(=O)O)n(C)c1C(=O)c1ccc(Cl)cc1` [ZOMEPIRAC], the Activity [18] is reported as “Non-toxic”, the Activity [19] is reported as “Non-toxic” and the Activity [20] is reported as “Non-toxic”.
